The source of these data is ChEMBL document CHEMBL2069263, “Synthesis and characterization of quinoline-based thiosemicarbazones and correlation of cellular iron-binding efficacy to anti-tumor efficacy” (Bioorg Med Chem Lett, 2012).

The structures appear in SMILES notation. The source made the active and inactive calls. The rule behind the calls is not given here.

In series [1] the test system is HCT-116. The series is described as follows: Antiproliferative activity against human HCT116 cells expressing p53 after 72 hrs by MTT assay. The conditions noted are these: HCT-116, 72 h. It is filed as functional, cell-based. Summed up:
(§1)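 Cells (SK-N-MC neuroepithelioma, HCT116 colon cancer p53+/+ or p53−/−, normal human dermal fibroblasts) were exposed to compounds for 72 h and proliferation was measured by standard methods. IC50 is reported as mean ± SD of three experiments.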
Background: Formazan colour is commonly taken as a measure of viable cells.

Series [2] relates to SK-N-MC. The series is described as follows: Antiproliferative activity against human SK-N-MC cells after 72 hrs by MTT assay. The class given is functional, cell-based. Summed up:
as §1

Another series relates to NHDF. The series is described as follows: Antiproliferative activity against human NHDF cells after 72 hrs by MTT assay. It is filed as cell-based. Summed up:
as §1

For series [3], the system named is SK-N-MC. Put plainly: Iron chelation activity in human SK-N-MC cells assessed as cellular 59Fe released at 25 uM incubated for 3 hrs post 59Fe-transferrin-labeling by gamma scintillation counting. The class given is functional. In outline:
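SK-N-MC cells were prelabeled with 59Fe-transferrin for 3 h at 37 °C and washed 4 times with ice-cold PBS. They were then reincubated for 3 h at 37 °C with or without chelator. Released 59Fe was counted by scintillation counting. Results are mean ± SD of three experiments.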

In series [4] the test system is HCT-116. Put plainly: Antiproliferative activity against p53-deficient human HCT116 cells after 72 hrs by MTT assay. The conditions noted are these: HCT-116, 72 h. The class given is functional, cell-based. Summed up:
as §1

Series [5] deals with SK-N-MC. The series is described as follows: Iron chelation activity in human SK-N-MC cells assessed as inhibition of 59Fe uptake from transferrin complex at 25 uM after 3 hrs by gamma scintillation counting relative to control. It is filed as functional. The arrangement: scale not given: the % may be the effect or the level left. Summed up:
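SK-N-MC cells were incubated with 59Fe-transferrin, with or without chelator, for 3 h at 37 °C and washed 4 times with ice-cold PBS. Internalized 59Fe was taken as the pronase-resistant fraction after pronase (1 mg/mL, 30 min, 4 °C) and counted by γ-scintillation. Uptake is expressed relative to control, mean ± SD of three experiments.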

Series [6] concerns HCT-116. Put plainly: Antiproliferative activity against human HCT116 cells expressing p53 assessed as cell survival at 1 nM after 9 days by clonogenic assay relative to control. It is filed as functional.
Series [7] relates to HCT-116. Put plainly: Antiproliferative activity against human HCT116 cells expressing p53 assessed as cell survival at 0.5 nM after 9 days by clonogenic assay relative to control. It is filed as functional.
Series [8] has as its system HCT-116. Put plainly: Antiproliferative activity against human HCT116 cells expressing p53 assessed as cell survival at 5 nM after 9 days by clonogenic assay relative to control. It is filed as functional.
Series [9] in a line: Therapeutic index, ratio of IC50 for human NHDF cells to IC50 for human SK-N-MC cells. The conditions noted are these: NHDF cells and SK-N-MC cells, read-out: Ratio IC50. It is filed as cell-based. Summed up:
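Ratio of NHDF IC50 to SK-N-MC IC50. Both IC50s come from anti-proliferative assays after a 72 h incubation with the chelator. Each IC50 is the mean ± SD of three experiments.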

For series [10], the system named is HCT-116. Put plainly: Antiproliferative activity against p53-deficient human HCT116 cells assessed as cell survival at 50 uM after 9 days by clonogenic assay relative to control. It is filed as functional.
Series [11] relates to HCT-116. Put plainly: Antiproliferative activity against human HCT116 cells expressing p53 assessed as cell survival at 30 uM after 9 days by clonogenic assay relative to control. It is filed as functional.
For series [12], the system named is HCT-116. The series is described as follows: Antiproliferative activity against p53-deficient human HCT116 cells assessed as cell survival at 30 uM after 9 days by clonogenic assay relative to control. It is filed as functional.
Series [13] has as its system HCT-116. Put plainly: Antiproliferative activity against human HCT116 cells expressing p53 assessed as cell survival at 50 uM after 9 days by clonogenic assay relative to control. It is filed as functional.
The test system of series [14] is HCT-116. Put plainly: Antiproliferative activity against p53-deficient human HCT116 cells assessed as cell survival at 25 uM after 9 days by clonogenic assay relative to control. It is filed as functional.
The test system of series [15] is HCT-116. The series is described as follows: Antiproliferative activity against p53-deficient human HCT116 cells assessed as cell survival at 20 uM after 9 days by clonogenic assay relative to control. It is filed as functional.
The test system of series [16] is HCT-116. The series is described as follows: Antiproliferative activity against human HCT116 cells expressing p53 assessed as cell survival at 40 uM after 9 days by clonogenic assay relative to control. The class given is functional.
Series [17] concerns HCT-116. The series is described as follows: Antiproliferative activity against p53-deficient human HCT116 cells assessed as cell survival at 40 uM after 9 days by clonogenic assay relative to control. It is filed as functional.
The subject of series [18] is HCT-116. Put plainly: Antiproliferative activity against human HCT116 cells expressing p53 assessed as cell survival at 20 uM after 9 days by clonogenic assay relative to control. The class given is functional.
In series [19] the test system is HCT-116. Put plainly: Antiproliferative activity against human HCT116 cells expressing p53 assessed as cell survival at 25 uM after 9 days by clonogenic assay relative to control. It is filed as functional.

One may read the IC50 as the concentration that gives 50% inhibition. As for `CN(C)C(=S)N/N=C/c1ccc2cccc(O)c2n1`, the IC50 with HCT-116 [1] is above 15 µM; in the series with SK-N-MC [2], 9.69 µM; with NHDF, 15.8 µM; with HCT-116 [4], 0.27 µM. Also, the Activity in the series on SK-N-MC [3] is 33%; in the series on SK-N-MC [5] it was 14%.

With `CNC(=S)N/N=C/c1ccc2cccc(O)c2n1`, the IC50 is 1.71 µM with HCT-116 [1], above 12.5 µM in the series on SK-N-MC [2], above 25 µM with NHDF and 2.17 µM in the series on HCT-116 [4]. In the series on SK-N-MC [3], the outcome was inactive. In addition, in the series on SK-N-MC [5], the Activity was found to be 49%.

With `CN(C)C(=S)NN=C(c1ccccn1)c1ccccn1`, the IC50 with HCT-116 [1] was 0.002 µM; in the series with SK-N-MC [2], 0.014 µM; in the series on NHDF, 15.4 µM; with HCT-116 [4], 0.005 µM. In addition, the “fold change (FC)” value in the series with HCT-116 [6] is 0.8541; in the series on HCT-116 [7] it was 1.0629; with HCT-116 [8], 0.1922.

As for `CN(C)C(=S)N/N=C/c1c(O)ccc2cccnc12`, the IC50 was 20.8 µM in the series on HCT-116 [1], 0.11 µM with SK-N-MC [2], 14.9 µM in the series on NHDF and above 25 µM in the series with HCT-116 [4]. The selectivity ratio in [9] amounted to 131. The Activity was 33% in the series with SK-N-MC [3] and 18% in the series on SK-N-MC [5].

Turning to `Oc1cccc2ccc(/C=N/NC(=S)Nc3ccccc3)nc12`, the IC50 is 25 µM in the series with HCT-116 [1], above 12.5 µM in the series on SK-N-MC [2] and 20.9 µM with HCT-116 [4]. Further, the outcome in the series with SK-N-MC [3] was inactive. Besides, in the series on SK-N-MC [5], the Activity turned out to be 49%.

Consider `Oc1ccc2cccnc2c1/C=N/NC(=S)Nc1ccccc1`, for which the IC50 with HCT-116 [1] came out at 16.3 µM; in the series on SK-N-MC [2] it was 1.63 µM; with NHDF, 14.9 µM; with HCT-116 [4], 18.6 µM. For the same compound, the Activity in the series with SK-N-MC [5] was determined as 49%.

In the series on SK-N-MC [2], `CC(=O)N(O)CCCCCNC(=O)CCC(=O)N(O)CCCCCNC(=O)CCC(=O)N(O)CCCCCN` [DEFEROXAMINE] registered an IC50 of 12.5 µM.

Consider `CNC(=S)N/N=C/c1c(O)ccc2cccnc12`, for which the concentration for half-maximal inhibition (IC50) was above 25 µM in the series with HCT-116 [1], 0.62 µM in the series on SK-N-MC [2], above 25 µM in the series with NHDF and 8.06 µM with HCT-116 [4]. The “fold change (FC)” value is 0 in the series on HCT-116 [10]; 0.039 in the series with HCT-116 [11]; 0.012 in the series on HCT-116 [12]; 0 in the series on HCT-116 [13]; 0.034 in the series on HCT-116 [14]; 0.06 in the series on HCT-116 [15]. The “fold change (FC)” value with HCT-116 [16] stood at 0.014; with HCT-116 [17], 0.004; in the series with HCT-116 [18] it was 0.05; with HCT-116 [19] it was 0.041. For the same compound, the Activity in the series with SK-N-MC [3] came to 33%; in the series with SK-N-MC [5] it was 45%.

The compound `O=C(N/N=C/c1c(O)ccc2ccccc12)c1ccncc1` showed an IC50 with SK-N-MC [2] of 1.3 µM.

With `S=C(N/N=C/c1ccc2ccccc2n1)Nc1ccccc1`, the IC50 in the series on HCT-116 [1] is 22.3 µM; with SK-N-MC [2] it was above 12.5 µM; in the series on HCT-116 [4] it was 21.4 µM. In the series on SK-N-MC [3], the outcome was inactive.

Turning to `CN(C)C(=S)N/N=C(/c1ccccc1)c1ccccn1`, the entries for the “fold change (FC)” value in the series on HCT-116 [6] and in the series on HCT-116 [7] were 0.1273 and 0.6762, respectively.

On to `CN(C)C(=S)N/N=C/c1ccc2ccccc2n1`, for which the IC50 with HCT-116 [1] was 4.86 µM; in the series on SK-N-MC [2] it was 0.81 µM; in the series on NHDF it was 11.7 µM; in the series on HCT-116 [4], 0.37 µM. For the same compound, the selectivity ratio in series [9] stood at 14. Also, in the series on SK-N-MC [5], the Activity was 49%.

With `CCNC(=S)N/N=C/c1c(O)ccc2cccnc12`, the IC50 in the series on HCT-116 [1] is above 25 µM; in the series on SK-N-MC [2] it was 0.19 µM; with NHDF, above 25 µM; in the series with HCT-116 [4] it was above 25 µM. Also, the Activity with SK-N-MC [3] stood at 33%; in the series with SK-N-MC [5], 24%.

As to `CCNC(=S)N/N=C/c1ccc2ccccc2n1`, the figures for the IC50 in the series on HCT-116 [1], in the series with SK-N-MC [2] and in the series on HCT-116 [4] were 23.2 µM, above 12.5 µM and 19.6 µM, respectively. In addition, in the series on SK-N-MC [5], the Activity stood at 49%.

With `CCNC(=S)N/N=C/c1ccc2cccc(O)c2n1`, the IC50 in the series on HCT-116 [1] is 2.62 µM; in the series with SK-N-MC [2], above 12.5 µM; in the series on NHDF it was above 25 µM; in the series with HCT-116 [4], 3.15 µM. Further, the result in the series on SK-N-MC [3] was inactive. Further, the Activity in the series with SK-N-MC [5] worked out at 49%.

Consider `CNC(=S)N/N=C/c1ccc2ccccc2n1`, for which the IC50 with HCT-116 [1] was above 25 µM; with SK-N-MC [2] it was above 12.5 µM; in the series on HCT-116 [4], above 25 µM. In addition, the Activity in the series on SK-N-MC [5] turned out to be 49%.
